This passage reports CC50 and LC50 results from ChEMBL document CHEMBL1147237, “Two new epimeric pairs of acetogenins bearing a carbonyl group from Annona cherimolia seeds” (J Nat Prod, 2003).

Structures are written as SMILES. Converted amounts (≈) assume the structure as drawn.

For one data set, the system named is PC-3. Kind of data set: Cytotoxicity against human PC3 cells after 7 days by MTT assay. Conditions: PC-3, 168 h, read-out: LD50 (the source's name). It counts as functional. The procedure, abridged:
(§1)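 Seven-day in vitro MTT cytotoxicity assay run by a cancer-center cell culture laboratory under standard protocols, using A-549 (human lung carcinoma), MCF-7 (human breast carcinoma), HT-29 (human colon adenocarcinoma), A-498 (human kidney carcinoma) and PC-3 (human prostate) cells. Isolated compounds were tested.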

The next data set has as its system HT-29. In words: Cytotoxicity against human HT-29 cells after 7 days by MTT assay. It counts as functional. The settings on record: HT-29, 168 h, read-out: LD50 (the source's name). The procedure, abridged:
as §1
A general note: Tetrazolium assays rely on reduction of a dye to a coloured formazan, in cell work by metabolically active cells.

A further data set has as its system A498. Kind of data set: Cytotoxicity against human A498 cells after 7 days by MTT assay. It counts as functional. The settings on record: A498, 168 h, read-out: LD50 (the source's name). The essentials:
as §1

The test system of the next data set is MCF7. In words: Cytotoxicity against human MCF7 cells after 7 days by MTT assay. It counts as functional. Conditions: MCF7, 168 h, read-out: LD50 (the source's name). The essentials: as §1
For a further data set, the system named is A549. Kind of data set: Cytotoxicity against human A549 cells after 7 days by MTT assay. It counts as functional. Conditions: A549, 168 h, read-out: LD50 (the source's name). The procedure, abridged: as §1
A further data set relates to MIA PaCa-2. Kind of data set: Cytotoxicity against human MIAPaCa2 cells after 7 days by MTT assay. It counts as functional. The settings on record: MIA PaCa-2, 168 h, read-out: LD50 (the source's name).
Data set [1] can be described thus: (§2) Toxicity in brine shrimp larvae. It counts as organism-based. The settings on record: artemia, in vivo.
For the next data set, the system named is Artemia. Described as §2. The settings on record: in vivo. It counts as organism-based.

On to `COc1cccc2c1C(=O)c1c(O)c3c(c(O)c1C2=O)C[C@@](O)(C(=O)CO)C[C@@H]3O[C@H]1C[C@H](N)[C@H](O)[C@H](C)O1` [DOXORUBICIN], for which the CC50 in the data set on PC-3 turned out to be 0.0502 µg/mL (≈ 0.0924 µM); in the data set on HT-29 it was 0.0128 µg/mL (≈ 0.0235 µM); in the data set with A498 it was 0.00226 µg/mL (≈ 0.00416 µM); in the data set with MCF7, 0.0182 µg/mL (≈ 0.0335 µM); with A549, 0.00113 µg/mL (≈ 0.00208 µM); in the data set on MIA PaCa-2, 0.00262 µg/mL (≈ 0.00482 µM).
In the case of `CCCCCCCCCCCC[C@@H](O)[C@H]1CC[C@H]([C@H](O)CCCC(=O)CCCCCCCCC2=CC(C)(O)OC2=O)O1` (mixture of isomers), the CC50 amounted to 0.198 µg/mL in the data set on PC-3; 0.193 µg/mL with HT-29; 0.93 µg/mL in the data set on A498; 0.303 µg/mL in the data set with MCF7; 1.26 µg/mL in the data set with A549; 0.00312 µg/mL in the data set on MIA PaCa-2. Besides, the LC50 in data set [1] is 0.375 µg/mL.
Regarding `CCCCCCCCCCCC[C@@H](O)[C@H]1CC[C@H]([C@H](O)CCCC(=O)CCCCCC[C@@H](O)CC2=CC(C)(O)OC2=O)O1` (mixture of isomers) [ANNOMOLON B/34-EPI-ANNOMOLON B], the CC50 was determined as 0.0553 µg/mL with PC-3; 0.0719 µg/mL in the data set on HT-29; 0.377 µg/mL with A498; 0.047 µg/mL in the data set on MCF7; 1.37 µg/mL with A549; 0.00748 µg/mL with MIA PaCa-2. The molecule further gave an LC50 with Artemia of 7 ×10⁻² ug/ml.
